From ChEMBL document CHEMBL1129359, “Alkyl and alkoxyethyl antineoplastic phospholipids” (J Med Chem, 1996) come the findings set out here.

Each structure is given as a SMILES string. Converted amounts (≈) assume the structure as drawn. The source made the active and inactive calls. The rule behind the calls is not given here.

The target of assay [1] is T1, M-phase inducer phosphatase 1 (Homo sapiens, UniProt P30304).
T1 sequence (P30304 whole entry): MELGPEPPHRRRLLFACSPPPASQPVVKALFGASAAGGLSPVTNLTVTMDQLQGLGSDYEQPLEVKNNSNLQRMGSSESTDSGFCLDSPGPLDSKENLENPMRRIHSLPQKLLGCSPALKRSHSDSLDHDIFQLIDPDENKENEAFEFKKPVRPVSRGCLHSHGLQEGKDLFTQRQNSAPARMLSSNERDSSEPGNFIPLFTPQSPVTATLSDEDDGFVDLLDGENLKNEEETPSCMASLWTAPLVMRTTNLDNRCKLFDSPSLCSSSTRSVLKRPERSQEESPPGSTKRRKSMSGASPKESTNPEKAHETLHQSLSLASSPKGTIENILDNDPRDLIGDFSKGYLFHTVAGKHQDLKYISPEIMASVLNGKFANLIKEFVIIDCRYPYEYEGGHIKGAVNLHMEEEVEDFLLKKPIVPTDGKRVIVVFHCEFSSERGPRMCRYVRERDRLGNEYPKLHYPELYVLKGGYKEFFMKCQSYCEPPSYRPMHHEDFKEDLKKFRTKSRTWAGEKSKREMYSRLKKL
Description: Inhibition of Cell division cycle 25 (Cdc25) phosphatase. Put shortly:
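Enzyme is GST-human cdc25A fusion expressed in E. coli and purified on glutathione-agarose. Enzyme and DTT in Tris buffer are preincubated 15 min at 37 °C. The reaction starts with p-nitrophenyl phosphate (500 mM stock) and runs 60 min at 37 °C. Absorbance is read at 405 nm, and the no-enzyme blank is subtracted.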

A short description of assay [2]: In vitro cytotoxic effect in 0 of 6 human tumor xenografts. The assay is classed as functional. Put shortly:
(§1)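 Double-layer soft-agar clonogenic assay. Tumor cells come from human tumor xenografts serially passaged in nude mice. Cells are dispersed with collagenase 0.05%, DNase 0.07% and hyaluronidase 0.1% (37 °C, 30 min), sieved, and viability is checked by trypan blue. 20 000–200 000 cells go in 0.4% agar over a 0.7% agar base in IMDM with 20% FCS. Drug is overlaid continuously for at least 1 week.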
(A xenograft is tissue or cells of one species grown in another, often human tumour cells in immunodeficient mice.)

Assay [3] concerns panel of six human tumor xenografts (Homo sapiens). The assay can be described thus: In vitro cytotoxicity in six human tumor xenografts.
Another assay deals with CXF1103. The assay can be described thus: In vitro cytotoxicity against human tumor xenograft CXF 1103 colorectal adenocarcinoma. The assay is classed as functional. Put shortly:
as §1

In a further assay the test system is LXFL 529. The assay can be described thus: In vitro cytotoxicity against human tumor xenograft LXFL 529 Nonsmall cell lung carcinoma. It counts as functional. Put shortly: as §1
Another assay concerns LXFL 529/ LXFS 538. The assay can be described thus: In vitro cytotoxicity in nonsmall cell lung carcinoma cell line LXFL 529 and small cell lung carcinoma cell line LXFS 538 human tumor xenografts. The assay is classed as functional. Put shortly:
as §1

The subject of another assay is MEXF989. The assay can be described thus: In vitro cytotoxicity against human tumor xenograft MEXF 989 melanoma. It counts as functional. Put shortly: as §1
In another assay the test system is OVXF1023 cell line. Description: In vitro cytotoxicity against human tumor xenograft OVXF1023 ovarian adenocarcinoma. The assay is classed as functional. Put shortly: as §1
A further assay relates to RXF 423. Description: In vitro cytotoxicity against human tumor xenograft RXF 423 renal cancer. It counts as functional. Put shortly:
as §1

A short description of assay [4]: In vitro cytotoxic effect in 2 of 6 human tumor xenografts, LXFL and LXFS. The assay is classed as functional. Put shortly:
as §1

Another assay concerns LXFS538. The assay can be described thus: In vitro cytotoxicity against human tumor xenograft LXFS 538 small cell lung carcinoma. The assay is classed as functional. Put shortly:
as §1

The nature of assay [5]: In vitro cytotoxic effect in 2 of 6 human tumor xenografts, LXFE and RXF. It counts as functional. Particulars: in the assay text read “LXFL” for “LXFE”. Put shortly:
as §1

The nature of assay [6]: In vitro cytotoxic effect in 3 of 6 human tumor xenografts, LXFS, MEXF and RXF. The assay is classed as functional. Put shortly: as §1
The nature of assay [7]: In vitro cytotoxic effect in 1 of 6 human tumor xenografts, LXFS. It counts as functional. Put shortly:
as §1

Assay [8] in a line: In vitro cytotoxic effect in 2 of 6 human tumor xenografts, LXFS and RXF. The assay is classed as functional. Put shortly: as §1
Assay [9] is described as follows: In vitro cytotoxic effect in 4 of 6 human tumor xenografts, LXFL, LXFS, MEXF and OVXF. The assay is classed as functional. Put shortly:
as §1

Assay [10] deals with Cyclin-dependent kinase 1 (starfish). Description: Inhibition of Cell division cycle 2 (cdc2) kinase.
The nature of assay [11]: In vitro cytotoxic effect in 1 of 6 human tumor xenografts, RXF. It counts as functional. Put shortly:
as §1

For `CCCCCCCCCCCCOP(=O)([O-])OCC[N+]1(C)CCOCC1`, in assay [1], the midpoint of inhibition, the IC50, lay at 500 µM. The NA entry in assay [2] was “inactive”. The “Mean IC70” value in assay [3] was more than 10 µg/mL.

With `CCCCCCCCCCCCCCCCOCCOP(=O)([O-])OCC[N+]1(C)CCCCC1`, the IC70 was more than 10 µg/mL in the assay with CXF1103; 5.38 µg/mL (≈ 10.9 µM) in the assay with LXFL 529; more than 10 µg/mL in the assay with MEXF989; more than 10 µg/mL in the assay with OVXF1023 cell line; 10 µg/mL (≈ 20.3 µM) with RXF 423; 4.54 µg/mL (≈ 9.23 µM) in the assay with LXFS538. In addition, it took 100 µM to reach half-maximal inhibition in assay [1] (IC50). Besides, in the assay with LXFL 529/ LXFS 538, the “Mean IC70” value is 7.9 µg/mL. For the same compound, in assay [4], the Cytotoxicity result was “Weak activity”.

For `CCCCCCCCCCCCCCCCOP(=O)([O-])OCC[N+](C)(C)C` [MILTEFOSINE], the IC70 in the assay on CXF1103 was more than 10 µg/mL; in the assay with LXFL 529 it was 9.57 µg/mL (≈ 23.5 µM); in the assay with MEXF989 it was more than 10 µg/mL; with OVXF1023 cell line it was more than 10 µg/mL; in the assay with RXF 423, 2.75 µg/mL (≈ 6.76 µM); with LXFS538 it was more than 10 µg/mL. Further, the IC50 in assay [1] turned out to be 25 µM. Besides, the Cytotoxicity entry in [5] was “Weak activity”. The “Mean IC70” value in [3] is 8 µg/mL.

As to `CCCCCCCCCCCCCCCCOCCOP(=O)([O-])OCC[N+]1(C)CCOCC1`, the IC70 with CXF1103 was more than 10 µg/mL; in the assay on LXFL 529 it was 10.4 µg/mL (≈ 21 µM); with MEXF989, 8.76 µg/mL (≈ 17.7 µM); in the assay on OVXF1023 cell line it was more than 10 µg/mL; in the assay with RXF 423, 4.76 µg/mL (≈ 9.64 µM); with LXFS538, 5.12 µg/mL (≈ 10.4 µM). In assay [1], the IC50 was 1000 µM. In addition, in the assay with LXFL 529/ LXFS 538, the “Mean IC70” value came out at 7.8 µg/mL. The Cytotoxicity entry in assay [6] is “Weak activity”.

In turn, `CCCCCCCCCCCCCCOCCOP(=O)([O-])OCC[N+]1(C)CCCCC1` gave an IC50 in [1] of 300 µM. The “Mean IC70” value in the assay with LXFL 529/ LXFS 538 was more than 10 µg/mL. Besides, in assay [7], the Cytotoxicity entry was “Weak activity”.

As to `CCCCCCCCCCCCCCOCCOP(=O)([O-])OCC[N+]1(C)CCOCC1`, the IC70 is more than 10 µg/mL in the assay with CXF1103; 10 µg/mL (≈ 21.5 µM) with LXFL 529; more than 10 µg/mL in the assay on MEXF989; more than 10 µg/mL in the assay on OVXF1023 cell line; 6.74 µg/mL (≈ 14.5 µM) in the assay with RXF 423; 5.85 µg/mL (≈ 12.6 µM) in the assay with LXFS538. In addition, the IC50 in [1] is 380 µM. The “Mean IC70” value with LXFL 529/ LXFS 538 amounted to 8.6 µg/mL. Besides, the Cytotoxicity result in assay [8] is “Weak activity”.

For `CCCCCCCCCCCCOP(=O)([O-])OCC[N+]1(C)CCCCC1`, the IC50 in assay [1] is more than 1000 µM. The Cytotoxicity result in assay [7] was “Weak activity”. Further, the “Mean IC70” value in assay [3] was more than 10 µg/mL.

As for `CCCCCCCCCCCCCCCCOP(=O)([O-])OCC[N+]1(C)CCCCC1`, the IC70 in the assay on CXF1103 is more than 10 µg/mL; in the assay on LXFL 529 it was 4.33 µg/mL (≈ 9.67 µM); with MEXF989, 4.64 µg/mL (≈ 10.4 µM); in the assay on OVXF1023 cell line, 7.8 µg/mL (≈ 17.4 µM); in the assay with RXF 423 it was 10 µg/mL (≈ 22.3 µM); in the assay on LXFS538, 1.9 µg/mL (≈ 4.23 µM). The IC50 in [1] turned out to be 460 µM. Moreover, the Cytotoxicity entry in assay [9] was “Weak activity”. For the same compound, in assay [3], the “Mean IC70” value came out at 5.6 µg/mL.

As to `CCCCCCCCCCCCOCCOP(=O)([O-])OCC[N+]1(C)CCOCC1`, the IC50 in [1] came to 610 µM. Moreover, the “Mean IC70” value in the assay on LXFL 529/ LXFS 538 is more than 10 µg/mL. The Cytotoxicity entry in assay [7] was “Weak activity”.

With `CCCCCCCCCCCCCCOP(=O)([O-])OCC[N+]1(C)CCCCC1`, the IC50 was 490 µM in assay [1] and more than 1000 µM in assay [10]. For the same compound, the NA entry in [2] is “inactive”. Also, in assay [3], the “Mean IC70” value is more than 10 µg/mL.

On to `CCCCCCCCCCCCCCOP(=O)([O-])OCC[N+]1(C)CCOCC1`, for which, in assay [1], the IC50 is 290 µM. The Cytotoxicity result in [11] is “Weak activity”. The “Mean IC70” value in assay [3] was more than 10 µg/mL.

`CCCCCCCCCCCCCCCCOP(=O)([O-])OCC[N+]1(C)CCOCC1` gave an IC50 in [1] of 40 µM. Moreover, the Cytotoxicity result in assay [11] was “Weak activity”. For the same compound, the “Mean IC70” value in [3] is more than 10 µg/mL.

As usually defined, the IC50 is the midpoint of a concentration-inhibition curve. Read a high IC50 as lower potency. A word on the IC70: it is the concentration needed for an effect of 70%.
